# PKA-R1A activ: PKA-R1A complex activation. hit rate 0.083% among 340,000. activation, % at 11.4 µM. PKA-R1A dissociation, Cy5-IP20 fluorescence polarization; scaled: DMSO 0%, 113 µM cGMP 100%;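 active = percent activation above the mean of all tested compounds plus 3 SD, cut at about 19% in these data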;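 note: higher means more PKAc released from R1A so a rise in polarization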
# CXCR6 inh: CXCR6 (human) receptor inhibition; O00574; inhibition, % at 20 µM; CHO-K1 PathHunter CXCR6 beta-arrestin, luminescence; hit rate 0.36% among 360,000; in the data active = inhibition above about 34%, passing the limit was not always enough;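 note: antagonist mode with CXCL16 agonist at 10 nM final; 0% = 10 nM CXCL16 with DMSO and 100% = unstimulated wells without agonist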
# CCR6 antagonist: antagonists of human CCR6 receptor. P51684. CHO-K1 CCR6 PathHunter beta-arrestin, luminescence, CCL20-stimulated. inhibition, % at 20 µM. hit rate 0.49% among 340,000;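 active = compounds whose inhibition of the agonist-driven luminescence signal at 20 µM reaches about 50%, limit read from the data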;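 note: cells stimulated with CCL20 at 14 nM final; plate controls were DMSO with CCL20 for no effect and DMSO without agonist for full effect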
# Target sequence (P51684 whole entry, looked up): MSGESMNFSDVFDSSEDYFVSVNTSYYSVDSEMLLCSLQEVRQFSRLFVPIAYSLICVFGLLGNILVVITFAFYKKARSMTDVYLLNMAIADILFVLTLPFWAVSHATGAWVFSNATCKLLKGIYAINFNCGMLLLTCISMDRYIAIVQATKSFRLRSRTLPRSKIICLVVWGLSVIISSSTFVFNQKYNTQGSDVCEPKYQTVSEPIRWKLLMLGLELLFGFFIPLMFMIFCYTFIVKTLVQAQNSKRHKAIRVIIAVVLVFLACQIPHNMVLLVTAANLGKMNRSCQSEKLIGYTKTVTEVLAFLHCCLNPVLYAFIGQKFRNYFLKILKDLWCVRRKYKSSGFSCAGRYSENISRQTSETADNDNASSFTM
# PKA-R2B act: activators of human PKA-R2B complex; PKA-R2B holoenzyme dissociation, Cy5-IP20 fluorescence polarization; R2B truncated from residue 108, S112A mutant; 0% DMSO only, 100% 113 µM cGMP; activation, % at 11.4 µM; hit rate 0.079% among 340,000;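 active = activation above a cutoff set at the mean over all compounds plus 3 SD, cut at about 18% in these data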;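 note: higher means more holoenzyme dissociation and a rise in polarization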
# APJ agonist: APJ receptor agonism | activation, % at 20 µM | P35414 | AID 2520 | hit rate 0.11% among 330,000 | CHO-K1 APJ PathHunter beta-arrestin, luminescence; 0% DMSO wells, 100% apelin;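 active = activation more than six SD over the plate average, tested at 20 µM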;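 note: 0% = DMSO alone and 100% = apelin-13 at 10 nM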
#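 Material: CHO-K1 APJ beta-arrestin complementation cell line; Input: cell density 1000 per well; Incubation: compound stimulation 90 min at 25 °C, detection 60 min; Signal: luminescence from split beta-galactosidase complementation, Galacton Star/Emerald II substrate; Controls: DMSO-only wells as negative, 10 nM Apelin-13 as positive control.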
# APJ antag: antagonists of human APJ apelin receptor; CHO-K1 APJ beta-arrestin complementation, luminescence; P35414; inhibition, % at 20 µM; hit rate 0.32% among 330,000;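 active = inhibition above about 40% at 20 µM, limit read from the data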;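 note: cells challenged with 10 nM apelin-13 agonist together with compound; plate controls were apelin-13 plus DMSO wells for no effect and DMSO wells lacking apelin-13 for full effect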
# R2B FP artifact: FP assay interference, PKA-R2B counter-screen; shares compounds with PKA-R2B act; FP artifact counterscreen, fluorescence polarization; activation, % at 11.4 µM; hit rate 6% among 270; in the data active = activation above about 20%;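 note: Cy5 labelled IP20 peptide probe with compound but no PKA protein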
# PKA-R2B confirm: confirmation of human PKA-R2B complex activators; shares compounds with PKA-R2B act; fluorescence polarization, activation; activation, % at 11.4 µM; hit rate 9% among 270; in the data active = activation above about 19%
# Numbers without * were called inactive; i = inactive; . = no result shown; + = active, no number; ! = a repeat was not active. Hits are enriched below; roughly 0.88% of the tested compounds scored in any of these assays.
SMILES,PKA-R1A activ,CXCR6 inh,CCR6 antagonist,PKA-R2B act,APJ agonist,APJ antag,R2B FP artifact,PKA-R2B confirm
CNS(=O)(=O)c1cc(-c2nnc(Nc3ccc(CC(N)=O)cc3)c3ccccc23)ccc1C,-2,0,11,1,-2,17,.,.
CCC(C)c1ccc(C2C3=C(Nc4nc(N)[nH]c(=O)c42)c2ccccc2C3=O)cc1 (stereo not given),2,21,22,-7,-5,28,.,.
COc1ccccc1C(=O)NC(CCSC)C(=O)NCc1ccncc1 (stereo not given),7,1,4,21*,0,-51,0,1
OC[C@@H]1CN(Cc2cccnc2)C[C@H](n2cnc3c(N4CCCC4)ncnc32)O1,.,4,.,.,.,.,.,.
Cc1c(C(=O)N2CCN(c3ccccc3F)CC2)sc2ncn(CC(=O)N3CCOCC3)c(=O)c12,-1,5,2,3,4,-1,.,.
CCS(=O)(=O)c1ncc(Cl)c(C(=O)Nc2ccccc2OC)n1,-6,26,37,-2,-5,18,.,.
CCN(CC)C(=O)C1=C(C)N(CCCOC)C(=O)C(CC(=O)NC(c2ccccc2)c2ccccc2)C1 (stereo not given),-5,-3,.,0,.,.,.,.
C=CCn1c(SCN2C(=O)c3ccccc3C2=O)nc2ccc(Cl)cc2c1=O,3,-7,19,19*,1,4,0,3
Cc1cc(C(=O)c2ccccc2)c(NC(=O)CN2CCOCC2)s1,-15,-5,8,18*,-1,9,0,0
O=C1C2=C(SCCS2)C(=O)N1c1ccccc1,-9,0,-4,24*,-2,-4,-3,-2
O=C(CSc1cccc[n+]1[O-])Nc1cc(Cl)ccc1[N+](=O)[O-],-5,-20,-5,12,2,-17,.,.
Cc1cc(Br)c2nc(-c3ccccc3)c(Cc3cccc(Cl)c3)n2c1,.,7,.,.,.,.,.,.
COc1ccc(Cn2cc(CN3CC(N4CCN(CCN(C)C)CC4)CS3(=O)=O)nn2)cc1 (stereo not given),.,-1,.,.,.,.,.,.
O=C(O)C1(C(=O)O)CCC1,i,-5,5,+,-3,7,i,i
O=C(COc1cccc(-n2cnnn2)c1)Nc1ccc([N+](=O)[O-])cc1,3,1,7,20*,1,6,2,3
COc1cccc2cc(C(C)N(CCCN3CCOCC3)C(=S)Nc3cc(C)cc(C)c3)oc12 (stereo not given),3,5,6,-8,-1,-8,.,.
CCCNC(=O)C1(C)CCCN(C(=O)c2ccccc2OC)C1 (stereo not given),.,6,.,.,.,.,.,.
O=C(O)c1ccc(COc2ccc3c4c(c(=O)oc3c2)CCC4)o1,-11,-5,10,-10,-9,3,.,.
CC(C(=O)O)c1ccc(-c2ccccc2)c(F)c1 (stereo not given),-8,2,3,21*!,2,-2,0,5
NC(=O)Nc1ccc(Cl)cc1,2,3,4,23*,-1,-19,-2,1
CC1(O)N(CCC(=O)Nc2cccc(F)c2)C(=O)OC12CCCCC2 (stereo not given),-9,5,-12,-5,-2,-2,.,.
Cc1cc(F)ccc1NS(=O)(=O)c1c(C)nc2scc(C)n2c1=O,-4,6,3,6,0,-15,.,.
O=S(=O)(c1cccs1)N1CCC(CO)(Cc2ccc(Cl)cc2)CC1,-5,-7,15,-13,-1,-3,.,.
COc1ccc(Cl)cc1C(=O)NC(C)C,5,9,4,-7,-3,9,.,.

# Compound activity (PubChem)
